UBC13 polyUb: inhibitors of human UBC13 polyubiquitin chain formation | actives 0.47% (n = 330,000) | AID 485273 | P61088 | inhibition, % at 20 µM | TR-FRET; in the data active means inhibition above about 45%, passing the limit was not always enough
Target sequence (P61088 whole entry, looked up): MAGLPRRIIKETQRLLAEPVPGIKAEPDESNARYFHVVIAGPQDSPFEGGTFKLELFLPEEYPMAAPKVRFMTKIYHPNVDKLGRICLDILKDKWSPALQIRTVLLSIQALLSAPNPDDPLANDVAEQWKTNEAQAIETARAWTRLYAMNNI
Apaf-1 inh: human Apaf-1 inhibition. reconstituted apoptosome caspase-3 activity, DEVD-Rh110 fluorescence. inhibition, % at 20 µM. actives 0.71% (n = 330,000). AID 489030; active means inhibition of at least 40% at 20 µM;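 further: plate controls were DMSO wells for no effect and DEVD-CHO caspase inhibitor wells for full effect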
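Material: cell-free apoptosome with Apaf-1, procaspase-3 and caspase-9; Buffer or medium: Hepes pH 7.5 with detergent and BSA; Reagent: cytochrome c trigger plus (Z-DEVD)2-Rh110 caspase-3 substrate; Times: compound with Apaf-1, dATP, procaspase-3 30 min, then 50 min reaction, room temperature; Technique: Rh110 fluorescence intensity.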
ANO1 block: inhibitors of mouse TMEM16A calcium-activated chloride channel; Q8BHY3; HEK293 TMEM16A/YFP iodide influx fluorescence, ionomycin; normalized B-score (activity score, 25-100; higher = stronger inhibition) at 10 µM; actives 1.2% (n = 310,000); AID 588511;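 active means ratio plate-corrected score three or more library SD toward inhibition, starting fluorescence score within five deviations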;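 further: score derived from kinetic fluorescence span divided by baseline fluorescence per well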
DNA FID counter: displaces DNA intercalator in HCV helicase counter-screen | DNA fluorescent intercalator displacement, fluorescence | inhibition, % at 7.9 µM | actives 0.17% (n = 290,000); in the data active means inhibition above about 37%;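 further: 0% = vehicle and 100% = reference compound; higher means more ethidium bromide displaced from hairpin DNA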
ANO1 activ: activators or potentiators of mouse TMEM16A chloride channel; actives 0.3% (n = 340,000); B-score at 10 µM; HEK293 TMEM16A/YFP-H148Q/I152L, iodide quench fluorescence; hits give low values;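 active means fluorescence-ratio B-score plate-corrected deviation score at least 3 library SD below zero, with starting fluorescence score within 5 deviations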;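 further: channel opened by trigger with iodide after compound preincubation; score built on the fluorescence ratio of max minus min over baseline; more negative score means more quench and so TMEM16A activation or potentiation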
TMEM16A reconf: TMEM16A (mouse) chloride channel inhibition, re-confirmation; shares compounds with ANO1 block; HEK293 TMEM16A/YFP-H148Q, iodide quench fluorescence; ionomycin added to raise cell calcium; inhibition, % at 10 µM; actives 39% (n = 2,300);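 active means mean duplicate percent inhibition, scaled so buffer wells are 0 and the reference blocker 100, over three buffer SD above buffer mean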
TMEM16A Ca cntr: calcium mobilization counter-screen hit for TMEM16A inhibitor series; shares compounds with ANO1 block; TMEM16A/YFP HEK293, Fluo4 calcium mobilization; calcium response (% of ionomycin), % at 10 µM; actives 2% (n = 2,300); AID 652231;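 active means duplicate-averaged calcium signal over 20% of the ionomycin maximum, relative to buffer baseline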;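 further: each well's signal is peak minus trough fluorescence divided by its pre-addition baseline; 0% = buffer wells and 100% = ionomycin wells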
Parental YFP cnt: counter-screen for TMEM16A inhibitors: effect in parental YFP-HEK293 cells; shares compounds with ANO1 block; iodide YFP quench, ionomycin; YFP ratio F(max-min)/F0 at 10 µM; 2,300 tested, under 10 active; AID 652233;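 active means yellow fluorescent protein signal ratio exceeding the buffer control mean by over 5 SD of those controls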;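 further: ratio is mean of duplicate wells from kinetic YFP trace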
ClC-1 rat inh: selectivity of TMEM16A inhibitors: inhibition of rat ClC-1 chloride channel; shares compounds with ANO1 block; CHO ClC-1-YFP, iodide influx fluorescence quench; iodide control reads 0, buffer control 100; ratio percent, % at 10 µM; 2,300 tested, under 10 active;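 active means duplicate-mean ratio percent above the mean of iodide-only control wells, which defines zero, plus 5 of their SD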;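 further: higher percent means stronger block of ClC-1 iodide influx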
Starred values were filed as active, the others as inactive. An excerpt weighted towards active compounds, which were near 2.4% of everything screened.

Screening COc1ccc(NS(=O)(=O)c2ccc3oc4ccccc4c3c2)cn1 returned UBC13 polyUb -6.6, Apaf-1 inh 2.5, ANO1 block 25*, DNA FID counter -11.4, ANO1 activ inactive, TMEM16A reconf inactive, TMEM16A Ca cntr inactive, Parental YFP cnt -1.06 and ClC-1 rat inh -4.5.
`NNS(=O)(=O)c1ccc(N2CCCC2=O)c([N+](=O)[O-])c1` gave UBC13 polyUb 2.3, Apaf-1 inh -9.7, ANO1 block inactive, DNA FID counter 1.8 and ANO1 activ inactive.
For Cc1cc(C)nc(NCC(O)CNc2ccccc2Cl)n1 (stereo not drawn) the results were UBC13 polyUb -1.7, Apaf-1 inh 25.8, ANO1 block 25*, DNA FID counter -15.0, ANO1 activ inactive, TMEM16A reconf 35.5%*, TMEM16A Ca cntr inactive, Parental YFP cnt -1.17 and ClC-1 rat inh -13.5.
Screening C=C1CCN([C@@H](CC(C)C)C(=O)O)S(=O)(=O)c2ccccc21 returned UBC13 polyUb -7.7, Apaf-1 inh -1.7, ANO1 block inactive and ANO1 activ inactive.
COC(C(=O)Nc1ccc(NC(=O)C(OC)c2ccccc2)cc1)c1ccccc1 (stereo not drawn) was read as UBC13 polyUb 1.2, Apaf-1 inh 0.5, ANO1 block inactive, DNA FID counter -28.8 and ANO1 activ inactive.
Cc1csc(NC(=O)CCCSc2nc3ccccc3s2)n1 was read as UBC13 polyUb 3.4, Apaf-1 inh 12.6, ANO1 block 100*, DNA FID counter -13.3, ANO1 activ inactive, TMEM16A reconf inactive, TMEM16A Ca cntr 31.5%*, Parental YFP cnt -0.986 and ClC-1 rat inh -11.0.
For COC(=O)C1=C(C(=O)OC)SC(=C2C(=S)C(C)(C)N(C(=O)CC(C)C)c3ccccc32)S1 the results were UBC13 polyUb -65.8, Apaf-1 inh 10.6, ANO1 block 25*, DNA FID counter 0.0, ANO1 activ inactive, TMEM16A reconf inactive, TMEM16A Ca cntr inactive, Parental YFP cnt -1.14 and ClC-1 rat inh -12.5.
`CCN(CC)S(=O)(=O)c1ccc2oc(C(=O)O)c(C)c2c1` gave UBC13 polyUb -1.0, Apaf-1 inh 5.2, ANO1 block inactive, DNA FID counter 2.9 and ANO1 activ inactive.
O=S(=O)(Nc1nc2ccccc2nc1N1CCN(c2ccccc2)CC1)c1ccc(F)cc1 was read as UBC13 polyUb -10.5, Apaf-1 inh 9.5, ANO1 block inactive, DNA FID counter -26.6, ANO1 activ inactive, TMEM16A reconf 31.5%*, TMEM16A Ca cntr inactive, Parental YFP cnt -0.856 and ClC-1 rat inh -14.5.
For Cc1cc(-c2csc(NC(=O)c3ccc(=O)[nH]c3)n2)c(C)n1Cc1ccccc1 the results were UBC13 polyUb -26.4, Apaf-1 inh 12.8, ANO1 block inactive, DNA FID counter -21.1 and ANO1 activ inactive.
For C=CCN1C(=O)C(O)(CC(=O)c2ccco2)c2cc(Br)ccc21 (stereo not drawn) the results were UBC13 polyUb 8.5, Apaf-1 inh 7.4, ANO1 block inactive, DNA FID counter -2.7 and ANO1 activ inactive.
Screening COc1ccc(C(CNC(=O)c2cccc(N(C)C)c2)N2CCCC2)cc1 (stereo not drawn) returned UBC13 polyUb 18.2, Apaf-1 inh 11.5, ANO1 block inactive, DNA FID counter -0.8 and ANO1 activ inactive.
Screening COc1cc(/C=N/NC(=O)c2nonc2C)ccc1O returned UBC13 polyUb -14.0, Apaf-1 inh 2.0, ANO1 block inactive, DNA FID counter -1.3, ANO1 activ inactive, TMEM16A reconf inactive, TMEM16A Ca cntr inactive, Parental YFP cnt -0.893 and ClC-1 rat inh 2.5.
CC(SC1CCCC1)C(=O)Nc1ccnn1C(C)C (stereo not drawn) was read as UBC13 polyUb -7.5, Apaf-1 inh 2.7, ANO1 block inactive, DNA FID counter 2.4, ANO1 activ inactive, TMEM16A reconf inactive, TMEM16A Ca cntr inactive, Parental YFP cnt -1.08 and ClC-1 rat inh -2.5.
`O=C(CN1CCC(C(=O)c2ccc(Cl)cc2)CC1)NC1CCCC1` gave UBC13 polyUb -2.3, Apaf-1 inh 6.8, ANO1 block inactive, DNA FID counter -6.3 and ANO1 activ inactive.
For O=C(Nc1ccccc1C(=O)Nc1nnc(C(F)(F)F)s1)c1ccccc1Cl the results were UBC13 polyUb -0.7, Apaf-1 inh 1.4, ANO1 block 100*, DNA FID counter -24.7, ANO1 activ inactive, TMEM16A reconf 33.0%*, TMEM16A Ca cntr inactive, Parental YFP cnt -1.22 and ClC-1 rat inh -12.5.
COc1ccc2c(c1)CCc1c(C(=O)NC3CCCCC3)noc1-2 was read as UBC13 polyUb 11.1, Apaf-1 inh -4.1, ANO1 block 100*, DNA FID counter -9.2, ANO1 activ inactive, TMEM16A reconf inactive, TMEM16A Ca cntr inactive, Parental YFP cnt -0.841 and ClC-1 rat inh -4.5.
COc1ccc(C2=NOC(C(=O)NCC(C)C)C2)cc1 (stereo not drawn) was read as UBC13 polyUb -2.5, Apaf-1 inh -3.3, ANO1 block 100*, DNA FID counter -7.8, ANO1 activ inactive, TMEM16A reconf inactive, TMEM16A Ca cntr inactive, Parental YFP cnt -0.974 and ClC-1 rat inh -10.5.
For Cc1[nH]n(-c2ccc(Br)cc2)c(=O)c1/C=N/NC(=O)c1ccccc1 the results were UBC13 polyUb -29.2, Apaf-1 inh 15.9, ANO1 block 100*, DNA FID counter -11.7, ANO1 activ inactive, TMEM16A reconf 21.0%*, TMEM16A Ca cntr inactive, Parental YFP cnt -0.782 and ClC-1 rat inh -18.0.
CCCCN(C(=O)c1cc(CC)c(C)s1)c1c(N)n(CCC)c(=O)[nH]c1=O was read as UBC13 polyUb -8.2, Apaf-1 inh 2.3, ANO1 block inactive and ANO1 activ inactive.
O=[N+]([O-])c1cc(Cl)cc(/C=N/NC(=S)Nc2ccc(S(=O)(=O)N3CCOCC3)cc2)c1O was read as UBC13 polyUb -46.2, Apaf-1 inh 5.6, ANO1 block 25*, DNA FID counter -5.6, ANO1 activ inactive, TMEM16A reconf 70.0%*, TMEM16A Ca cntr inactive, Parental YFP cnt -0.733 and ClC-1 rat inh 4.0.
For COc1ccc(Cc2noc(CN3CCN(c4ccc(Cl)cn4)CC3)n2)cc1OC the results were UBC13 polyUb 7.1, Apaf-1 inh -7.2, ANO1 block 100*, DNA FID counter -35.2, ANO1 activ inactive, TMEM16A reconf 27.5%*, TMEM16A Ca cntr inactive, Parental YFP cnt -0.991 and ClC-1 rat inh 5.5.
